Compound activity deposited in PubChem BioAssay by several laboratories.
This is a sample that favours compounds with a hit; in the whole collection about 4.1% have one here.
T cruzi repl = blocks replication of Trypanosoma cruzi; AID 1885; T. cruzi beta-gal in NIH3T3, luminescence, 90 h; inhibition, % (no concentration beside the values); actives 1.4% (n = 300,000);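 active means mean inhibition across valid replicates above about 55%, limit read from the data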;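 further: signal also drops with host cell toxicity which is not excluded here; higher percent means less beta-gal luminescence so fewer parasites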
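assay system = mouse NIH/3T3 fibroblasts infected with β-gal-expressing T. cruzi Tulahuen C4 | input = 5,000 NIH/3T3 host cells per well | buffer or medium = DMEM plus 2% FBS | timing = 3 h host attachment, then at least 90 h co-culture | measured by = GalScreen luminescence, 60 min | evaluation = luminescence reflecting intracellular parasite burden, expressed as percent inhibition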
HCV NS3 hel inh = blocks Hepatitis C virus NS3 helicase unwinding. actives 0.56% (n = 290,000). AID 1800. NS3 helicase DNA unwinding, Cy5 molecular beacon fluorescence. inhibition, % at 10.9 µM;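 active means inhibition above the mean of all tested compounds plus 3 SD, set per campaign, cut at about 35% in these data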
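Control set: DMSO versus 110 µM thioflavine S; Material: NS3 helicase fragment of HCV; Measured by: Cy5 fluorescence at 0 and 60 min, beacon hairpin quenching; Read-out basis: percent inhibition from t60/t0 fluorescence ratio; Times: reaction time 60 min, 25 °C; Repeats: single replicate; Compound dosing: single dose, 10.9 µM nominal final, DMSO 0.8% final.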
DNA FID counter = fluorescent intercalator displacement, NS3 helicase counter-screen; DNA fluorescent intercalator displacement, fluorescence; inhibition, % at 7.9 µM; actives 0.17% (n = 290,000); in the data active means inhibition above about 37%;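 further: higher means more ethidium bromide displaced from hairpin DNA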
MEKK2 mut-MEK5 = signal of MEK5 binding to mutant human MEKK2 PB1 domain; AID 1530; bead flow cytometry, Alexa488-MEK5 binding to MEKK2 mutant; percent response, % at 10 µM; actives 0.35% (n = 290,000); in the data active means percent response above about 24%, passing the limit was not always enough
MEKK3 PB1 HTS = raises or lowers MEK5 binding to the human MEKK3 PB1 domain; actives 1.4% (n = 290,000); bead-based flow cytometry, Alexa488-MEK5 binding to MEKK3; actives lie on both sides; 0 = blocked by unlabeled MEK5, 100 = vehicle; AID 1529; binding response (% of control), % at 10 µM;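 active means binding response more than 3 SD above or below the average of its plate-row segment, actives on both sides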;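 further: Alexa488 bead fluorescence after subtracting the streptavidin-only scavenger bead signal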
Target sequence (Q99759 whole entry, looked up, the tested form may be a part): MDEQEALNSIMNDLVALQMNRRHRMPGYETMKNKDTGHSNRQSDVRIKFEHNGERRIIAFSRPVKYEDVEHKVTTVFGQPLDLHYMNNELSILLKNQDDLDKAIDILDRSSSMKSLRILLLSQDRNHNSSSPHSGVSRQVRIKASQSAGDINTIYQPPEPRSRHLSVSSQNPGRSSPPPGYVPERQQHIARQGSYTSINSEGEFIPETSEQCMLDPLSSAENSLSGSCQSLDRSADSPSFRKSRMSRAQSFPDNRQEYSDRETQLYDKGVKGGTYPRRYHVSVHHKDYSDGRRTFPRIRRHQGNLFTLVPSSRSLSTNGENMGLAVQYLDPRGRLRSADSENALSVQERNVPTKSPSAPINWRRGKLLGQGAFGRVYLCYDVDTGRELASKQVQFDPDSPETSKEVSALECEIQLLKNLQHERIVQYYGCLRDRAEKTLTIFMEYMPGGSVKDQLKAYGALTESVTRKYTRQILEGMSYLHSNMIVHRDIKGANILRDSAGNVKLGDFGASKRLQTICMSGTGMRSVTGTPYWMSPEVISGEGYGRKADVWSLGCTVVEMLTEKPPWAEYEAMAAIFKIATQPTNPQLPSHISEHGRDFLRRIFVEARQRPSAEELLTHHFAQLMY
MEKK2wt PB1 HTS = raises or lowers MEK5 binding to wildtype human MEKK2 PB1 domain; bead flow cytometry, Alexa488-MEK5 binding to MEKK2 WT; actives lie on both sides; Q9Y2U5; AID 1531; actives 1.1% (n = 290,000); binding response (% of control), % at 10 µM; in the data active means binding response below about 67% or above about 130%
MEKK2wt confirm = raises or lowers MEK5 binding to wildtype human MEKK2, retest; shares compounds with MEKK3 PB1 HTS; bead flow cytometry, Alexa488-MEK5 binding to MEKK2 WT; actives lie on both sides; binding response (% of control), % at 10 µM; actives 2.4% (n = 5,900); AID 1892; in the data active means binding response below about 16% or above about 210%; inactive means in between
MEKK2mut confirm = signal of MEK5 binding to mutant human MEKK2, retest. shares compounds with MEKK3 PB1 HTS. bead flow cytometry, Alexa488-MEK5 binding to MEKK2 mutant. percent response, % at 10 µM. actives 2% (n = 5,900); in the data active means percent response mostly above about 71%, no sharp cut-off; inactive means mostly below about 38%;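 further: higher means compound restores mutant binding toward wildtype level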
MEKK3 confirm = MEKK3-MEK5 PB1 inhibition, single concentration confirmation; shares compounds with MEKK3 PB1 HTS; bead flow cytometry, Alexa488-MEK5 binding to MEKK3; stronger effect = lower value; binding response (% of control), % at 10 µM; actives 1.8% (n = 5,900);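 active means binding response below 72% of control, or above a set upper limit, though filed actives all read lower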
Large screens that a line does not name were inactive (follow-up assays come after a bar, where shown); [ ] = remark or other dose.

COc1ccc2c(c1)[n+](=O)c(C(C)=O)c(C)n2[O-]	none
Cc1ccc(C(=O)Nc2ccccc2C(=O)N2CCCC(C)C2)cc1 (stereo not drawn)	none
CC(C)Cc1nnc(NC(=O)Cc2ccc([N+](=O)[O-])cc2)s1	none
Cc1cccc(NC(=O)/C(C#N)=C/c2ccc(Sc3ccccc3)o2)c1C	MEKK3 PB1 HTS 128 | MEKK2wt confirm inactive | MEKK2mut confirm inactive | MEKK3 confirm inactive
COc1ccc(NC(=O)CSc2nnc(Cn3cnc([N+](=O)[O-])n3)n2C)cc1	MEKK3 PB1 HTS 41[inhibitor] | MEKK2wt confirm inactive | MEKK2mut confirm inactive | MEKK3 confirm inactive
O=C(O)COc1ccccc1/C=N/NC(=O)C(O)c1ccccc1 (stereo not drawn)	none
CCCC1(c2ccccc2)NC(=O)N(CC(=O)Nc2cc(C)on2)C1=O (stereo not drawn)	MEKK3 PB1 HTS 65[inhibitor] | MEKK2wt confirm inactive | MEKK2mut confirm inactive | MEKK3 confirm inactive
Cn1c(Cn2cnc([N+](=O)[O-])n2)nnc1SCC(=O)Nc1ccccc1	MEKK3 PB1 HTS 144 | MEKK2wt confirm inactive | MEKK2mut confirm inactive | MEKK3 confirm inactive
CCOC(=O)c1c(NC(=O)C2C3CCC(O3)C2C(=O)O)sc2c1CCC(CC)C2 (stereo not drawn)	none
COc1ccccc1Cn1c(=S)[nH]c2cc(C(=O)NCC(OC)OC)ccc2c1=O	none
Cc1c(Cl)c([N+](=O)[O-])nn1CCCC(=O)N(Cc1ccccc1)Cc1ccccc1	T cruzi repl 64, MEKK3 PB1 HTS 141 | MEKK2wt confirm inactive | MEKK2mut confirm inactive | MEKK3 confirm inactive
C=COc1ccc(N2C(=O)c3ccccc3OC2C)cc1 (stereo not drawn)	none
Cc1cc(NCCCn2ccnc2)n2ncc(-c3ccc(Cl)cc3)c2n1	none
Cc1ccccc1-c1nc(-c2ccc(NC(=O)c3ccc4c(c3)OCO4)cc2)no1	none
O=C(Cn1cccc1C(=O)c1ccccc1)NCCN1CCCCCC1	MEKK2 mut-MEK5 25.0, MEKK2wt PB1 HTS 171.0 | MEKK2wt confirm inactive | MEKK2mut confirm inactive | MEKK3 confirm inactive
Cc1cccc2nc(-c3cccnc3)c(Nc3ccccc3)n12	none
COc1ccccc1CN1CCNC(=O)C1CC(=O)NCCC1=CCCCC1 (stereo not drawn)	none
c1ccc(-c2csc(Nc3ncccn3)n2)cc1	none
COc1ccc2[nH]cc(CCNC(C)=O)c2c1	MEKK2 mut-MEK5 44.0 (no result: HCV NS3 hel inh, DNA FID counter) | MEKK2wt confirm inactive | MEKK2mut confirm inactive | MEKK3 confirm inactive
OC1(c2cccc(C(F)(F)F)c2)CCN(CCN2CCCCC2)CC1	MEKK2wt PB1 HTS 140.0 | MEKK2wt confirm inactive | MEKK2mut confirm inactive | MEKK3 confirm inactive
O=C1NN=C(c2ccc(Cl)cc2)CC1c1c[nH]c2ccccc12 (stereo not drawn)	none
CC(C)N(c1ccccc1)c1ccc(NC(=O)COC(=O)CCN2C(=O)c3cccc([N+](=O)[O-])c3C2=O)cc1	MEKK3 PB1 HTS 48.0[inhibitor] | MEKK2wt confirm inactive | MEKK2mut confirm inactive | MEKK3 confirm inactive
Cc1ccc(NC(=O)CSc2nc3ccccc3c(=O)n2CCCN2CCCCC2)cc1C	MEKK2wt PB1 HTS 149.0 | MEKK2wt confirm inactive | MEKK2mut confirm inactive | MEKK3 confirm inactive
Cn1nc(C(F)(F)F)c(-c2ccc(Br)cc2)c1NC(=O)Nc1ccc(F)cc1F	MEKK3 PB1 HTS 133, MEKK2wt PB1 HTS 138 | MEKK2wt confirm inactive | MEKK2mut confirm inactive | MEKK3 confirm inactive
COc1cccc(/C=N/n2c(CO)nc3ccccc32)c1OC	MEKK3 PB1 HTS 71[inhibitor] | MEKK2wt confirm inactive | MEKK2mut confirm inactive | MEKK3 confirm inactive
CCc1cccc(CC)c1NC(=O)COC(=O)c1ccccc1-c1nc2ccccc2s1	MEKK3 PB1 HTS 48[inhibitor] | MEKK2wt confirm inactive | MEKK2mut confirm inactive | MEKK3 confirm inactive
O=C(CN1C(=O)NC2(CCCCC2)C1=O)N1CCN(S(=O)(=O)c2ccccc2)CC1	none
COc1nc(NCCC2=CCCCC2)nc(OC)n1	MEKK3 PB1 HTS 124.0 | MEKK2wt confirm inactive | MEKK2mut confirm inactive | MEKK3 confirm inactive
CC(C)COP(=O)(OCC(C)C)C(O)c1ccc2c(c1)OCO2 (stereo not drawn)	MEKK3 PB1 HTS 130.0 | MEKK2wt confirm inactive | MEKK2mut confirm inactive | MEKK3 confirm inactive
O=C(CSc1ccc(Br)cc1)Nc1ccc(N2CCOCC2)cc1	none (no result: HCV NS3 hel inh, DNA FID counter, MEKK2 mut-MEK5, MEKK3 PB1 HTS, MEKK2wt PB1 HTS)
O=C(CN1CCN(Cc2ccccc2Cl)C1=O)NCCCN1CCOCC1	none
CC1=CC(C)(C)N(C(=O)Nc2ccccc2)c2ccccc21	MEKK3 PB1 HTS 43.0[inhibitor] | MEKK2wt confirm inactive | MEKK2mut confirm inactive | MEKK3 confirm inactive
C=CCn1c(=O)/c(=C2/Sc3ccccc3N2CC)s/c1=C1/C(=O)NN=C1C	MEKK2wt PB1 HTS 57[inhibitor] | MEKK2wt confirm inactive | MEKK2mut confirm inactive | MEKK3 confirm inactive
COC(=O)c1cc(OC(=O)CCc2ccc(OC)c(OC)c2)cc(C(=O)OC)c1	none
C=CCc1cccc(/C=N/NC(=O)CNc2ccccc2)c1O	none
CCOC(=O)c1cc(CC)sc1NC(=O)C1CC(=O)NN1Cc1ccccc1 (stereo not drawn)	none
COc1ccc2c(C)cc(SCC#N)nc2c1	MEKK2 mut-MEK5 38, MEKK2wt PB1 HTS 58[inhibitor] | MEKK2wt confirm inactive | MEKK2mut confirm inactive | MEKK3 confirm inactive
Cc1nnc(NC(=O)C(C)Sc2nnc(CNC(=O)c3ccccc3F)n2C)s1 (stereo not drawn)	none (no result: HCV NS3 hel inh, DNA FID counter, MEKK2 mut-MEK5, MEKK3 PB1 HTS, MEKK2wt PB1 HTS)
CCc1ccc(NC(=O)CSc2nnnn2C)cc1	none
C[C@H](NC(=O)N1CCC(Cc2ccccc2)CC1)C(=O)O	none
O=C(CNS(=O)(=O)c1cccs1)NCc1ccc(F)cc1	MEKK3 PB1 HTS 142.0 | MEKK2wt confirm inactive | MEKK2mut confirm inactive | MEKK3 confirm inactive
